This is an account of results in ChEMBL document CHEMBL5346966, “Discovery and Characterization of PROTACs Targeting Tissue Transglutaminase (TG2)” (J Med Chem, 2023).

Test [1] deals with OVCAR-5. Description: Inhibition of cell migration in human OVCAR-5 cells at 10 uM incubated for 18 hrs by crystal violet staining based wound healing assay. The format is functional.
Test [2] concerns SK-OV-3. Kind of test: Inhibition of cell migration in human SK-OV-3 cells at 10 uM incubated for 18 hrs by crystal violet staining based wound healing assay. The format is functional.
Test [3] deals with SK-OV-3. Kind of test: Inhibition of cell adhesion to fibronectin in human SK-OV-3 cells at 10 uM incubated for 6 hrs by CCK-8 assay. The format is functional, cell-based. The method, boiled down:
(§1)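 Wells coated for 1 h with 10 μg/mL fibronectin in PBS. After PBS wash, attached cells counted by CCK-8 absorbance at […]. n = 3.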
Background: Tetrazolium dyes change colour on reduction, which living cells bring about.

In test [4] the target is T1, Protein-glutamine gamma-glutamyltransferase (Homo sapiens) (UniProt P21980).
T1 sequence (whole entry): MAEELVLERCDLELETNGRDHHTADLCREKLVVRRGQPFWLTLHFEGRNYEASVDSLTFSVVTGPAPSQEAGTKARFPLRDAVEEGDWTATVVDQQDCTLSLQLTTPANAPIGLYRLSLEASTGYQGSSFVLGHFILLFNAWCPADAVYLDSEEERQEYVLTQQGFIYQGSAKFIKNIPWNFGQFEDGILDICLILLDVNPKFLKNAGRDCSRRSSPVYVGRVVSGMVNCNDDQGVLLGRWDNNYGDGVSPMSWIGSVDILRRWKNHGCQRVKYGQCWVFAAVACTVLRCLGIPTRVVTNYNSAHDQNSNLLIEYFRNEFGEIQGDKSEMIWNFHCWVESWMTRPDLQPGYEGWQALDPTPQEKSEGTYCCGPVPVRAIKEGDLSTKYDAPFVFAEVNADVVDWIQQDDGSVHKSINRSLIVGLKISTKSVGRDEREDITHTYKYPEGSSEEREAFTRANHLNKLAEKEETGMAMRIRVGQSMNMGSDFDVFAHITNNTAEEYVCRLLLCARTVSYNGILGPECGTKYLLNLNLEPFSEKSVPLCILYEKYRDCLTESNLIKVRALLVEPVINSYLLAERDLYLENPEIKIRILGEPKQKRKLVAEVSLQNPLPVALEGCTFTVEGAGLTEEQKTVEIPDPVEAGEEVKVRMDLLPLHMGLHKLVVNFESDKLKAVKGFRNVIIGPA
Kind of test: Induction of TG2 degradation in human SK-OV-3 cells assessed as reduction in TG2 level at 0.1 to 10 uM measured after 6 hrs by Western blot analysis. Particulars: dose 0.1-10 µM. The format is cell-based. Background: A western blot detects proteins with antibodies after separation by electrophoresis.

Test [5] concerns the target T1, Protein-glutamine gamma-glutamyltransferase (Homo sapiens). Description: Induction of TG2 degradation in human OVCAR-5 cells assessed as reduction in TG2 level at 0.1 to 10 uM measured after 6 hrs by Western blot analysis. The format is cell-based. Particulars: dose 0.1-10 µM. In outline: (§2)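 Cells on 6 cm dishes treated for 6 or 24 h; OVCAR5 at 0.1, 1 and 10 μM, SKOV3 at 1 and 10 μM; DMSO control. RIPA lysates quantified by Bradford, then western blot with anti-TG2 and GAPDH antibodies (1:1000, overnight 4 °C). Bands quantified by densitometry; n = 3.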

Test [6] has as its system SK-OV-3. Description: Inhibition of cell migration in human SK-OV-3 cells at 10 uM incubated for 18 hrs by crystal violet staining based transwell migration assay. The format is functional. The method, boiled down:
(§3)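 Transwell migration through 8 μm pores: 15,000 OVCAR5 or SKOV3 cells in serum-free medium with compound or control in upper chamber, 10% serum below. After 18 h, migrated cells fixed in 4% PFA, stained with crystal violet and counted at 40×. n = 3.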

Test [7] has as its system OVCAR-5. Description: Inhibition of cell migration in human OVCAR-5 cells at 10 uM incubated for 18 hrs by crystal violet staining based transwell migration assay. The format is functional. The method, boiled down: as §3
Test [8] relates to OVCAR-5. Description: Inhibition of cell adhesion to fibronectin in human OVCAR-5 cells at 10 uM incubated for 6 hrs by CCK-8 assay. The format is functional, cell-based. The method, boiled down: as §1
In test [9] the target is T1, Protein-glutamine gamma-glutamyltransferase (Homo sapiens). Description: Induction of TG2 degradation in human SK-OV-3 cells assessed as reduction in TG2 level measured after 2 to 12 hrs by Western blot analysis. The format is cell-based. Particulars: dose 0.1-30 µM, time 2-12 hrs. The method, boiled down: (§4)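 SKOV3 cells treated with 0.1, 0.3, 1, 3, 10 or 30 μM for 0, 2, 6, 12 and 24 h. TG2 measured by western blot of RIPA lysates with GAPDH reprobe after stripping, followed by densitometry. n = 3 experimental replicates.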

Test [10] has the same target. Kind of test: Induction of TG2 degradation in human OVCAR-5 cells assessed as reduction in TG2 level at 0.1 to 10 uM measured after 24 hrs by Western blot analysis. The format is cell-based. Particulars: dose 0.1-10 µM. In outline: as §2
Test [11] has the same target. Description: Induction of TG2 degradation in human OVCAR-5 cells assessed as reduction in TG2 level measured within 6 hrs by Western blot analysis. The format is cell-based. Particulars: dose 0.1-10 µM.
Test [12] shares this target. Description: Induction of TG2 degradation in human SK-OV-3 cells assessed as reduction in TG2 level at 0.1 to 10 uM measured after 24 hrs by Western blot analysis. The format is cell-based. Particulars: dose 0.1-10 µM.
For test [13] the target is unchanged. Description: Induction of TG2 degradation in human SK-OV-3 cells assessed as reduction in TG2 level at 10 uM incubated for 6 hrs in presence of VHL-L by Western blot analysis. The format is cell-based. The method, boiled down: (§5)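 OVCAR5 or SKOV3 cells treated for 6 h with compound at 10 μM plus 10 μM VHL ligand as competitor. TG2 measured by western blot with densitometry against control. n = 3.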

Test [14] shares this target. Description: Induction of TG2 degradation in human SK-OV-3 cells assessed as reduction of TG2 level at 10 uM incubated for 6 hrs followed by MG132 addition and measured after 8 hrs by Western blot analysis. Particulars: time 14.0 hrs. The format is cell-based. In outline:
(§6)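 Proteasome dependence checked in OVCAR5 or SKOV3 cells: compound at 10 μM for 6 h, with MG132 at 20 μM for 8 h. TG2 measured by western blot, and band intensity expressed relative to DMSO control. n = 3.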

Test [15] shares this target. Kind of test: Induction of TG2 degradation in human SK-OV-3 cells assessed as reduction of TG2 level at 1 to 10 uM measured after 12 hrs by Western blot analysis. The format is cell-based. Particulars: dose 1-10 µM, time 24.0 hrs, in the assay text read “24 hrs” for “12 hrs”. The method, boiled down:
as §4

The target is the same in test [16]. Description: Induction of TG2 degradation in human SK-OV-3 cells assessed as maximal degradation at 10 to 30 uM measured after 6 hrs by Western blot analysis. The format is cell-based. Particulars: dose 10-30 µM. The method, boiled down: as §4
For test [17], the system named is OVCAR-5. Kind of test: Cytotoxicity against human OVCAR-5 cells assessed as cell death at 0.1 to 30 uM treated every 6 to 8 hrs for 5 days. The format is functional, cell-based. Particulars: dose 0.1-30 µM, time 5.0 day. In outline: (§7)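 OVCAR5 and SKOV3 cells in 96-well plates given compound at 0.1, 0.3, 1, 3, 10 or 30 μM, redosed every 6–8 h over 5 days. Viable cells measured by CCK-8 absorbance at […]. n = 3.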

Test [18] has as its target T1, Protein-glutamine gamma-glutamyltransferase (Homo sapiens). Description: Induction of TG2 degradation in human OVCAR-5 cells assessed as reduction of TG2 level treated every 6 to 8 hrs for 24 hrs by Western blot analysis. The format is cell-based. Particulars: dose 1-10 µM. The method, boiled down: (§8)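 OVCAR5 or SKOV3 cells given compound at 1 or 10 μM, redosed every 6–8 h over 24 h. TG2 measured at 24 h by western blot of RIPA lysates.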

Test [19] addresses T2, Protein-glutamine gamma-glutamyltransferase (Homo sapiens, UniProt P21980).
T2 sequence (P21980 whole entry): T1 sequence (whole entry)
Kind of test: Binding affinity to TG2 (unknown origin) assessed as dissociation constant at 30 degree C by isothermal titration calorimetry. A general note: ITC needs no label: the signal is the heat of the interaction.

The target in test [20] is T1, Protein-glutamine gamma-glutamyltransferase (Homo sapiens). Description: Induction of TG2 degradation in human OVCAR-5 cells assessed as reduction in TG2 level at 10 uM incubated for 6 hrs in presence of VHL-L by Western blot analysis. The format is cell-based. In outline:
as §5

The target is the same in test [21]. Kind of test: Induction of TG2 degradation in human OVCAR-5 cells assessed as reduction in TG2 level at 10 uM incubated for 6 hrs followed by MG132 addition and measured after 8 hrs by Western blot analysis. The format is cell-based. Particulars: time 14.0 hrs. In outline:
as §6

Test [22] deals with SK-OV-3. Description: Cytotoxicity against human SK-OV-3 cells assessed as cell death at 0.1 to 30 uM treated every 6 to 8 hrs for 5 days by CCK-8 assay. The format is functional, cell-based. Particulars: dose 0.1-30 µM, time 5.0 day. The method, boiled down:
as §7

For test [23], the target named is T1, Protein-glutamine gamma-glutamyltransferase (Homo sapiens). Description: Potency index, ratio of MT4 KD to test compound KD for binding affinity to TG2 (unknown origin) assessed as dissociation constant at 30 degree C by isothermal titration calorimetry.
For test [24] the target is unchanged. Kind of test: Induction of TG2 degradation in human OVCAR-5 cells assessed as reduction of TG2 level at 1 to 10 uM measured after 24 hrs by Western blot analysis. Particulars: dose 1-10 µM.
The target is the same in test [25]. Kind of test: Induction of TG2 degradation in human SK-OV-3 cells assessed as reduction in TG2 level at 0.1 to 30 uM by Western blot analysis. The format is cell-based. Particulars: dose 0.1-30 µM, time 2-12 hrs, TDE = time-dependent effect. The method, boiled down:
as §4

The target is the same in test [26]. Description: Induction of TG2 degradation in human SK-OV-3 cells assessed as reduction in TG2 level measured within 6 hrs by Western blot analysis. Particulars: dose 0.1-10 µM. The format is cell-based.
The target is the same in test [27]. Kind of test: Induction of TG2 degradation in human SK-OV-3 cells assessed as reduction of TG2 level treated every 6 to 8 hrs for 24 hrs by Western blot analysis. The format is cell-based. Particulars: dose 1-10 µM. The method, boiled down: as §8

Activity calls are given as the source filed them. The calls are words filed in the database; no cut-off is given here.

With `Cc1cc(N(C)CCOCCOCCOCCOCCOCCC(=O)N[C@H](C(=O)N2C[C@@H](O)C[C@H]2C(=O)NCc2ccc(-c3scnc3C)cc2)C(C)(C)C)nc(Nc2ccc(NC(=O)Cc3ccccc3)cc2)n1`, the inhibition entry in [1], in [2], in [3], in [6], in test [7] and in [8] was “inactive” in each case. The result in test [4] and in test [5] was inactive.
For `Cc1cc(N(C)CCOCCC(=O)N[C@H](C(=O)N2C[C@@H](O)C[C@H]2C(=O)NCc2ccc(-c3scnc3C)cc2)C(C)(C)C)nc(Nc2ccc(NC(=O)Cc3ccccc3)cc2)n1`, the inhibition entry in test [1], in test [2], in [3], in [6], in test [7] and in test [8] was “inactive” each time. For the same compound, the outcome in [4] and in [5] was inactive.
As a reminder, the Kd is the free concentration of one partner at which half of the binding sites on the other are occupied at equilibrium, for simple one-to-one binding. Regarding `Cc1cc(N(C)CCOCCC(=O)N[C@H](C(=O)N2C[C@H](O)C[C@H]2C(=O)NCc2ccc(-c3scnc3C)cc2)C(C)(C)C)nc(Nc2ccc(NC(=O)Cc3ccccc3)cc2)n1`, the inhibition entry in test [1], in test [2], in [3], in [6], in test [7] and in test [8] was “Active” in each case. Also, the Activity result is “Dose-Dependent Effect” in test [9], “Dose-Dependent Effect” in test [11], “Tde” in test [25] and “Dose-Dependent Effect” in [26]. In addition, the result in test [10], in [12], in test [13], in test [14], in test [15] and in test [17] was inactive. The outcome in test [20], in test [21], in test [22] and in test [24] was inactive. The result in [16], in test [18] and in [27] was Active. In addition, in test [19], the Kd is > 100 µM. In addition, in test [23], the Ratio is > 12.8.
Turning to `Cc1cc(N(C)CCOCCOCCOCCOCCOCCC(=O)N[C@H](C(=O)N2C[C@H](O)C[C@H]2C(=O)NCc2ccc(-c3scnc3C)cc2)C(C)(C)C)nc(Nc2ccc(NC(=O)Cc3ccccc3)cc2)n1`, the inhibition entry in [1], in [2], in [3], in test [6], in test [7] and in test [8] was “Active” each time. Besides, the Activity entry in test [9] was “Dose-Dependent Effect”; in [11], “Dose-Dependent Effect”; in test [25] it was “Tde”; in test [26], “Dose-Dependent Effect”. Moreover, the result in test [10], in [12], in test [13], in test [14], in test [15] and in [17] was inactive. Moreover, the result in [20], in test [21], in test [22] and in [24] was inactive. In addition, the result in test [16], in [18] and in [27] was Active. Further, in test [23], the Ratio stood at 8.8.
